Consider five molecules from ChEMBL document CHEMBL1121421, “2,4-Diamino-5-benzylpyrimidines and analogues as antibacterial agents. 2. C-Alkylation of pyrimidines with Mannich bases and application to the synthesis of trimethoprim and analogues” (J Med Chem, 1980).

Assay [1] addresses T1, Dihydrofolate reductase (Rattus norvegicus) (UniProt Q920D2).
T1 sequence (whole entry): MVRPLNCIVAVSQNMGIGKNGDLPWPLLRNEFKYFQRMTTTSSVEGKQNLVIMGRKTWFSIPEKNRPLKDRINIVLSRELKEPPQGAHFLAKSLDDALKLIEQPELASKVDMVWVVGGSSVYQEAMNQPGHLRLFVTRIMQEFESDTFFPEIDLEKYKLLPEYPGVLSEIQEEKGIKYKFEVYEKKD
As to the kind of experiment: (§1) Inhibitory activity against Dihydrofolate reductase enzyme purified from rat liver. The arrangement: scale not given: the % may be the effect or the level left. A digest of the protocol: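 Partially purified rat liver dihydrofolate reductase in phosphate buffer. Compound was preincubated with enzyme and buffer for 5 min at 37 °C. NADPH was then added, followed by FH₂ to start the reaction. IC₅₀ (50% drop in reaction rate) was taken from titrations over three to six compound concentrations. Otherwise the value is the percent inhibition at the highest concentration tested.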

Another assay has as its system Escherichia coli. Briefly: Antibacterial activity against Escherichia coli CN314. The assay is classed as functional.
For the next assay, the system named is Proteus vulgaris. Briefly: Antibacterial activity against Proteus vulgaris CN 329. The assay is classed as functional.
The next assay has as its system Shigella dysenteriae. Briefly: Antibacterial activity against of against Shig dysentariae CN 1523. The assay is classed as functional.
For the next assay, the system named is Staphylococcus aureus. Briefly: Antibacterial activity against Staphylococcus aureus CN491. The assay is classed as functional.
The next assay deals with Salmonella. Briefly: Antibacterial activity against typhi CN512. The assay is classed as functional, salmonella typhosa.
The test system of a further assay is Streptococcus pyogenes. As to the kind of experiment: Antibacterial activity against Streptococcus pyogenes CN10. The assay is classed as functional.
Another assay concerns Klebsiella pneumoniae. Briefly: Antibacterial activity against Klebsiella pneumoniae CN 3632. The assay is classed as functional.
Another assay relates to Serratia marcescens. Briefly: Antibacterial activity against of against Serr. marcescens CN 398. The assay is classed as functional.
The target of assay [2] is Bifunctional dihydrofolate reductase-thymidylate synthase (Plasmodium berghei str. ANKA, UniProt Q27713). As to the kind of experiment: Inhibitory activity against Dihydrofolate reductase enzyme purified from Plasmodium berghei. Conditions: read-out: I50.
Sequence of Bifunctional dihydrofolate reductase-thymidylate synthase (Q27713 whole entry): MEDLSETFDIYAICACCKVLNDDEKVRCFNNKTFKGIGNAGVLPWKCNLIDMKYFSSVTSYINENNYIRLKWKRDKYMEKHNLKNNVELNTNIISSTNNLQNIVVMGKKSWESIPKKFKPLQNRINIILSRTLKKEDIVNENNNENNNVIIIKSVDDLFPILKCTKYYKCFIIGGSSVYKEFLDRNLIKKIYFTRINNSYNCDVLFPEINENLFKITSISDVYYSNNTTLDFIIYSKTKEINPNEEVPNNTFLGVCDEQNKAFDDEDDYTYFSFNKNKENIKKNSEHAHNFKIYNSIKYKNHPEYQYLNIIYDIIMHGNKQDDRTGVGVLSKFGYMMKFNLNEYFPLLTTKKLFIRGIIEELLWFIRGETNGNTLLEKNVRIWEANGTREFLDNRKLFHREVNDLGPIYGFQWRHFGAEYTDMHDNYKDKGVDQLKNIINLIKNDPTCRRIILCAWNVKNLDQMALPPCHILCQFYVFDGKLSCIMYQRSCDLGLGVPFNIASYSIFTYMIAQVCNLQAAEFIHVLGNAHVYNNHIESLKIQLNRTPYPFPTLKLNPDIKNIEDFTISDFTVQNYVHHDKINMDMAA
The next assay addresses T2, Dihydrofolate reductase (Rattus norvegicus, UniProt Q920D2).
T2 sequence (Q920D2 whole entry): T1 sequence (whole entry)
The description is as §1. As to conditions: read-out: I50.

pIC50: −log10 of the molar value. ≈ marks a conversion by molar mass, not a printed value.

`COc1cc(Cc2c[n+](C)c(N)nc2N)cc(OC)c1OC.[I-]` showed an Activity in assay [1] of 41%. Also, the MIC against Escherichia coli is 50 µg/mL; against Proteus vulgaris, above 100 µg/mL; against Shigella dysenteriae, 25 µg/mL; with Staphylococcus aureus it was 50 µg/mL; against Salmonella, 25 µg/mL; with Streptococcus pyogenes, 50 µg/mL. In the assay with Klebsiella pneumoniae, this molecule showed an MIC above 100 µg/mL.
Consider `COc1cc(Cc2c(C)nc(N)nc2N)cc(OC)c1OC`, for which the MIC against Escherichia coli is 30 µg/mL (≈ 98.6 µM); in the assay on Proteus vulgaris, above 100 µg/mL; against Shigella dysenteriae, 30 µg/mL (≈ 98.6 µM); against Staphylococcus aureus, 30 µg/mL (≈ 98.6 µM); in the assay on Salmonella, 30 µg/mL (≈ 98.6 µM); against Streptococcus pyogenes, 30 µg/mL (≈ 98.6 µM). Further, the MIC in the assay on Serratia marcescens and against Klebsiella pneumoniae was above 100 µg/mL throughout.
With `COc1cc(Cc2c(N)nc(N)nc2O)cc(OC)c1O`, the MIC against Escherichia coli, against Proteus vulgaris, against Shigella dysenteriae, with Staphylococcus aureus, against Salmonella and against Streptococcus pyogenes was above 100 µg/mL each time. Moreover, the MIC against Serratia marcescens and in the assay on Klebsiella pneumoniae was above 100 µg/mL in each case.
For `COc1cc(Cc2cnc(N)nc2N)cc(OC)c1O` [4-HYDROXYTRIMETHOPRIM], the pIC50 is 6.52 in assay [2] and 4.04 at Dihydrofolate reductase. Besides, the MIC in the assay with Escherichia coli amounted to 0.125 µg/mL (≈ 0.452 µM); against Proteus vulgaris, 2 µg/mL (≈ 7.24 µM); in the assay with Staphylococcus aureus, 0.5 µg/mL (≈ 1.81 µM); with Salmonella it was 0.03 µg/mL (≈ 0.109 µM); against Streptococcus pyogenes, 0.5 µg/mL (≈ 1.81 µM).
Consider `COc1cc(Cc2cnc(N)nc2N)cc(OC)c1OC` [TRIMETHOPRIM], for which the MIC was determined as 0.3 µg/mL (≈ 1.03 µM) in the assay on Escherichia coli; 1 µg/mL (≈ 3.44 µM) against Proteus vulgaris; 0.1 µg/mL (≈ 0.344 µM) against Shigella dysenteriae; 1 µg/mL (≈ 3.44 µM) against Staphylococcus aureus; 0.3 µg/mL (≈ 1.03 µM) against Salmonella; 0.3 µg/mL (≈ 1.03 µM) against Streptococcus pyogenes. For the same molecule, the MIC is 3 µg/mL (≈ 10.3 µM) in the assay with Serratia marcescens and 0.3 µg/mL (≈ 1.03 µM) against Klebsiella pneumoniae.
